Compound activity (PubChem)
CHOP UPR activ – activators of apoptotic CHOP UPR arm, primary screen, cell-based, CHO-CHOP luciferase reporter, luminescence, uHTS; actives 0.34% (n = 330,000); UPR activation; percent of tunicamycin response over DMSO baseline; activation, % at 10 µM;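 active means at 10 µM dose, activation of 40% or more, normalized to positive control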;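 further: 100% = tunicamycin at 10 µg/mL and 0% = DMSO alone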
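assay system = CHO CHOP reporter cells | amount = 500 CHO-CHOP cells per well | buffer or medium = F12 with 10% FBS | incubation = 16-18 h cell attachment, then 6 h compound exposure, 37 °C | detection = luminescence read with Steady-Glo | read-out = percent activation relative to tunicamycin control | controls = tunicamycin high control, DMSO low control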
Mdm2-MdmX inh – inhibitors of human Mdm2-MdmX association, primary screen, cell-based, luminescence, split luciferase, SaOS-2, uHTS; inhibition, % at 8 µM; actives 3% (n = 330,000); SaOS-2 split-luciferase Mdm2/MdmX complementation;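 active means inhibition of at least 50% at 8 µM in the primary screen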
UBC13 polyUb – UBC13 polyubiquitin chain formation inhibitors, primary screen, biochemical, TR-FRET, uHTS; inhibition, % at 20 µM; actives 0.47% (n = 330,000); Ubiquitin-conjugating enzyme E2 N (Homo sapiens), P61088; in the data active means inhibition above about 45%, passing the limit was not always enough
Apaf1 inhib – inhibitors of human Apaf-1 apoptosome, primary screen, biochemical, DEVD-Rh110 fluorescence, uHTS; actives 0.71% (n = 330,000); inhibition, % at 20 µM; reconstituted apoptosome caspase-3 activity; active means inhibition of at least 40% at 20 µM;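 further: plate controls were DMSO wells for no effect and DEVD-CHO caspase inhibitor wells for full effect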
Target sequence (O14727 whole entry, looked up): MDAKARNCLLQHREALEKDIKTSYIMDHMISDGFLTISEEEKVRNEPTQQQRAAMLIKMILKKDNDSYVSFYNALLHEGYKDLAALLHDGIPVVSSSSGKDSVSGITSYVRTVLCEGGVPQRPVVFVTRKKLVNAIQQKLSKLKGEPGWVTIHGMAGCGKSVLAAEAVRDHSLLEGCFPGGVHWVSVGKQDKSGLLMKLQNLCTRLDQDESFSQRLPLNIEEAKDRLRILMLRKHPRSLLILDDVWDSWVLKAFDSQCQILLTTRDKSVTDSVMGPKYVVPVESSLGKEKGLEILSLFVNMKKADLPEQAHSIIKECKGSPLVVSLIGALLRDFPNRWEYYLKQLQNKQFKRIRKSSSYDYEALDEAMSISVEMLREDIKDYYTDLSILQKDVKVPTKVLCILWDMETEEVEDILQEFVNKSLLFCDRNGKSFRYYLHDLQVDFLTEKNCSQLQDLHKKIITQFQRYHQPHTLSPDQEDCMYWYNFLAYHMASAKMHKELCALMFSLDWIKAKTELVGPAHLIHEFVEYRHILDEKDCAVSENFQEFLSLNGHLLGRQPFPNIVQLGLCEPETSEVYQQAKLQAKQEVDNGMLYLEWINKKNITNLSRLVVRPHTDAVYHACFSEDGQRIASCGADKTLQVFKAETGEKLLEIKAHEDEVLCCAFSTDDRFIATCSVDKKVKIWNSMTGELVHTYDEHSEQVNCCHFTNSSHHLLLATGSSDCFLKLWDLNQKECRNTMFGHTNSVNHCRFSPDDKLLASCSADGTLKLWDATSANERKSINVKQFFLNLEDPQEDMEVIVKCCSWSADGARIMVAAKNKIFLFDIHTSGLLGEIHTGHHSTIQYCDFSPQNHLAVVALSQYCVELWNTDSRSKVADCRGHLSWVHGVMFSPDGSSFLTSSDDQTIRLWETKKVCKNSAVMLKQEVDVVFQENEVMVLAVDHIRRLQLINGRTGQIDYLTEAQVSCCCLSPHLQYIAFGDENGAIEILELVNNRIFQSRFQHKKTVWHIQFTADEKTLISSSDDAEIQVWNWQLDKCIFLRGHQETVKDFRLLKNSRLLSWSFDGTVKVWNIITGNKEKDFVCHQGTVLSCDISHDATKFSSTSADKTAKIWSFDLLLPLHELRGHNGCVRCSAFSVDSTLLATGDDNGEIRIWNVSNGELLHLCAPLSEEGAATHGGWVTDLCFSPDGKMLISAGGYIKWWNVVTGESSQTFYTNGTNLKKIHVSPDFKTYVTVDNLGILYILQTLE
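System: Apoptosome proteins | Medium: Hepes pH 7.5 with detergent and BSA | Also added: Cytochrome c trigger plus (Z-DEVD)2-Rh110 caspase-3 substrate | Incubation: 30 min compound preincubation, 50 min activation, room temperature | Detection: Rhodamine 110 fluorescence at Ex 480/Em 540 nm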
XBP1 UPR activ – activators of adaptive XBP1 UPR arm, primary screen, cell-based, CHO-XBP1 luciferase reporter, luminescence, uHTS | actives 0.33% (n = 330,000) | activation, % at 20 µM | IRE1-XBP1 UPR activation; percent of tunicamycin response, DMSO as zero | AID 463104, 2010;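 active means versus positive control, 20 µM dose yields 30% or more activation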;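 further: 100% = tunicamycin at 10 µg/mL and 0% = DMSO only wells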
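Material: IRE1-XBP1 luciferase reporter CHO line / Quantity: one thousand reporter cells per well / Buffer or medium: F12 with 10% serum / Compound: 20 µM single concentration, DMSO 1% / Times: 6 h treatment, 37 °C / Detection: Steady-Glo luciferase glow luminescence, 10 min after reagent addition / Benchmarks: tunicamycin high, DMSO low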
Mdm2 MdmX conf – Mdm2-MdmX complex disruptors, retested hits, confirmation, luminescence, single concentration; shares compounds with Mdm2-MdmX inh; Mdm2-MdmX binding, luminescent assay; inhibition, % at 8 µM; actives 55% (n = 10,000); in the data active means inhibition above about 40%
FLuc counter – full-length luciferase signal inhibition, confirmation, counter-screen for Mdm2/MdmX interaction inhibitor project, cell-based, single concentration, SaOS-2. shares compounds with Mdm2-MdmX inh. SaOS-2 full-length luciferase counterscreen, luminescence. inhibition, % at 8 µM. actives 77% (n = 6,200);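 active means mean inhibition at 8 µM reaching about 37%, which flags the compound as non-specific, limit read from the data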;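 further: p53-null SaOS-2 cells with luciferase driven by a doxycycline-inducible promoter; compound on cells about two nights before reading with doxycycline added after day one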
* hit, by the source's call; nt = not tested or not shown. The list is not random: actives were taken first. Their share in the collection is about 4.1%.

SMILES	CHOP UPR activ	Mdm2-MdmX inh	UBC13 polyUb	Apaf1 inhib	XBP1 UPR activ	Mdm2 MdmX conf	FLuc counter
Cc1cnc(NC(=O)/C=C/c2ccc(Br)o2)s1	6	75*	13	-32	1	0	nt
COc1ccc(-n2nc(C(=O)c3cccs3)cc(-c3nc4ccccc4[nH]3)c2=N)cc1	5	98*	-34	30	-2	49*	31
Cc1ccc(S(=O)(=O)N(C)c2c(C)ccc(S(=O)(=O)NC(C)(C)C)c2C)cc1	0	24	0	8	-1	nt	nt
O=C(COC(=O)CNC(=O)c1ccc(Cl)c([N+](=O)[O-])c1)NC(=O)CN1CCCC1=O	1	-9	-1	0	-2	nt	nt
CC1(C)NC(=O)N(CC(=O)N2CCN(S(=O)(=O)c3ccccc3C(F)(F)F)CC2)C1=O	0	-21	13	27	-2	nt	nt
COc1ccc(N=C2S/C(=C\c3cc(C)n(C)c3C)C(=O)N2C)cc1	-1	11	-2	13	1	nt	nt
COc1ccc2nc3cc(Cl)ccc3c(Nc3cc(CN4CCCC4)c(O)c(CN4CCCC4)c3)c2n1	2	99*	-88	62*	-7	53*	77*
CCOc1ccc2nc(Nc3nc(CSc4nnnn4-c4ccccc4)cc(=O)[nH]3)nc(C)c2c1	1	75*	-11	38	-2	16	nt
N/C(=N\OC(=O)c1cccc2ccccc12)c1cccnc1	4	48	3	7	6	nt	nt
COc1ccc(Nc2nc(N)nc(CN3CCOCC3)n2)cc1	0	6	-8	-1	-2	nt	nt
CCN(CC(=O)Nc1c(F)cccc1F)C(=O)c1ccc(N2CCCCC2)c([N+](=O)[O-])c1	3	-2	-17	8	-4	nt	nt
COc1ccc(/C=C/C(=O)OCC(=O)c2ccc3c(c2)NC(=O)CO3)cc1	1	92*	43	-28	1	13	nt
O=C(Cc1n[nH]c(=O)c2ccccc12)OCc1c(Cl)cccc1Cl	1	57*	4	-6	0	55*	62*
Cc1cccc(N2CCN(C(=O)c3ccc4c(c3)NC(=O)C(CSCc3cccc(F)c3)N4)CC2C)c1 (stereo unspecified)	1	-7	-17	17	0	nt	nt
CC(=O)Nc1nc(C)c(-c2csc(Nc3cccc([N+](=O)[O-])c3)n2)s1	4	90*	-18	-5	3	71*	36
Cc1cccc2c1-c1sc(C(=O)N3CCCCC3)cc1CO2	2	-149	26	17	7	nt	nt
C=C[C@H](CC(C)C)N(Cc1ccccc1)S(=O)(=O)N(Cc1ccc(OC)cc1)[C@H](C=C)CC(C)C	9	58*	-26	1	-3	0	nt
COC(=O)N1C(=O)[C@](Cc2ccccc2)(c2ccccc2)N1C(=O)OC	-2	55*	-6	9	-3	25	nt
COc1cc(NC(=O)Cn2ccsc2=N)cc(OC)c1	2	-9	11	-8	1	nt	nt
O=C1NCCc2c1[nH]c1c(Cl)ccc(Cl)c21	-2	77*	-2	21	-1	63*	48*
O=C(Nc1ccc(CN2CCCCC2)cc1)Nc1ccc(Br)cc1Cl	9	74*	24	16	16	42*	39*
CCN1CC2=C(OC(N)=C(C#N)C2c2ccccc2)/C(=C\c2ccccc2)C1 (stereo unspecified)	-1	-9	-5	11	-3	nt	nt
O=C(CNc1ccc(Br)cc1)Nc1ccc(S(=O)(=O)N2CCCC2)cc1	1	32	0	6	-2	nt	nt
COCCN(C(=O)COC(=O)/C=C/c1nc2ccccc2s1)c1c(N)n(Cc2ccccc2)c(=O)[nH]c1=O	1	64*	-1	8	-2	39	nt
